Experimental data published in ChEMBL document CHEMBL5108018, “Discovery of MDM2-p53 and MDM4-p53 protein-protein interactions small molecule dual inhibitors” (Eur J Med Chem, 2022).
One block for each compound: values may come before it. Activity calls are given as the source filed them. No cut-off for these calls is given here.

Assays:
[1] = test system: HCT-116; test: Antiproliferative activity against human HCT-116 cells harboring wild type p53 overexpressing MDM2 assessed as inhibition of cell growth incubated for 48 hrs by MTS assay; assay type: functional, cell-based; conditions: HCT-116, 48 h
Outline: (§1)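 MTS viability: cells seeded 1×10^4/well (HCT116), 3×10^3/well (SJSA-1, LNCaP), 5×10^3/well (MCF-7), treated ~24 h after plating with DMSO-stock compounds serially diluted in medium (final DMSO ≤0.1%). Ten or more concentrations over 1–100 µM, duplicates, ≥3 independent runs. Exposure 48 h (HCT116), 72 h (MCF-7), 96 h (SJSA-1, LNCaP). MTS 0.5 mg/mL added for 15–30 min, A490. IC50 from four-parameter variable-slope fit.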

[2] = test system: MCF7; test: Antiproliferative activity against human MCF7 cells harboring wild type p53 overexpressing MDM2/4 assessed as inhibition of cell growth incubated for 72 hrs by MTS assay; assay type: functional, cell-based; conditions: MCF7, 72 h; outline: as §1
[3] = test system: SJSA-1; test: Antiproliferative activity against human SJSA-1 cells harboring wild type p53 overexpressing MDM2/4 assessed as inhibition of cell growth incubated for 96 hrs by MTS assay; assay type: functional, cell-based; conditions: SJSA-1, 96 h; outline: as §1
[4] = test system: SJSA-1; test: Induction of apoptosis in human SJSA-1 cells assessed as late apoptotic cells at 10 uM incubated for 96 hrs by Annexin V-FITC/7-AAD staining based flow cytometric analysis (reference value: 3.7%); assay type: functional
[5] = test system: HEK-293T; test: Cytotoxicity against HEK293T cells assessed as reduction in cell viability at 15 uM incubated for 96 hrs by MTS assay; assay type: toxicity, cell-based; conditions: human
Outline: (§2)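 Single-concentration MTS viability with DMSO vehicle control (final ≤0.1%) run in parallel. HEK293T: 3×10^3 cells/well, 15 µM for 96 h. HCT116 p53(-/-): 20 µM for 48 h. Compound added ~24 h after plating; MTS 0.5 mg/mL in fresh medium for 15–30 min, A490. Mean ± SD of three independent experiments, one-way ANOVA with Bonferroni test.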

[6] = test system: SJSA-1; test: Induction of apoptosis in human SJSA-1 cells assessed as viable cells at 10 uM incubated for 96 hrs by Annexin V-FITC/7-AAD staining based flow cytometric analysis (reference value: 94.3%); assay type: functional; conditions: read-out: Activity
[7] = test system: LNCaP; test: Antiproliferative activity against human LNCaP cells harboring wild type p53 overexpressing MDM2/4 assessed as inhibition of cell growth incubated for 96 hrs by MTS assay; assay type: functional, cell-based; outline: as §1
[8] = test system: SJSA-1; test: Induction of cell cycle arrest in human SJSA-1 cells assessed as accumulation of cells at S phase at 15 uM incubated for 96 hrs by RNaseA/PI staining based flow cytometry analysis (reference value: 30.25 %); assay type: functional
[9] = test system: SJSA-1; test: Induction of apoptosis in human SJSA-1 cells assessed as late apoptotic cells at 15 uM incubated for 96 hrs by Annexin V-FITC/7-AAD staining based flow cytometric analysis (reference value: 3.7%); assay type: functional
[10] = test system: SJSA-1; test: Induction of cell cycle arrest in human SJSA-1 cells assessed as accumulation of cells at G2/M phase at 10 uM incubated for 96 hrs by RNaseA/PI staining based flow cytometry analysis (reference value: 18.82 %); assay type: functional
[11] = test system: SJSA-1; test: Induction of cell cycle arrest in human SJSA-1 cells assessed as accumulation of cells at G2/M phase at 15 uM incubated for 96 hrs by RNaseA/PI staining based flow cytometry analysis (reference value: 18.82 %); assay type: functional
[12] = test system: SJSA-1; test: Induction of cell cycle arrest in human SJSA-1 cells assessed as accumulation of cells at G0/G1 phase at 15 uM incubated for 96 hrs by RNaseA/PI staining based flow cytometry analysis (reference value: 50.93 %); assay type: functional
[13] = test system: SJSA-1; test: Induction of cell death in human SJSA-1 cells assessed as loss of cell volume at 1.5 times IC50 incubated for 96 hrs by bright field microscopic analysis; assay type: functional, cell-based
Outline: (§3)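 Brightfield microscopy of SJSA-1 cell morphology after 96 h with DMSO vehicle or compound.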

[14] = test system: SJSA-1; test: Induction of cell death in human SJSA-1 cells assessed as reduction in cell growth at IC50 incubated for 96 hrs by bright field microscopic analysis; assay type: functional, cell-based; outline: as §3
[15] = test system: SJSA-1; test: Induction of apoptosis in human SJSA-1 cells assessed as viable cells at 15 uM incubated for 96 hrs by Annexin V-FITC/7-AAD staining based flow cytometric analysis (reference value: 94.3%); assay type: functional; conditions: read-out: Activity
[16] = test system: SJSA-1; test: Induction of apoptosis in human SJSA-1 cells assessed as early apoptotic cells at 10 uM incubated for 96 hrs by Annexin V-FITC/7-AAD staining based flow cytometric analysis (reference value: 1.9%); assay type: functional
[17] = test system: SJSA-1; test: Induction of cell cycle arrest in human SJSA-1 cells assessed as accumulation of cells at S phase at 10 uM incubated for 96 hrs by RNaseA/PI staining based flow cytometry analysis (reference value: 30.25 %); assay type: functional
[18] = test system: SJSA-1; test: Induction of apoptosis in human SJSA-1 cells assessed as early apoptotic cells at 15 uM incubated for 96 hrs by Annexin V-FITC/7-AAD staining based flow cytometric analysis (reference value: 1.9%); assay type: functional
[19] = test system: SJSA-1; test: Induction of cell cycle arrest in human SJSA-1 cells assessed as accumulation of cells at G0/G1 phase at 10 uM incubated for 96 hrs by RNaseA/PI staining based flow cytometry analysis (reference value: 50.93 %); assay type: functional
[20] = Antiproliferative activity against human HCT116-p53-null cells assessed as reduction in cell viability at 20 uM incubated for 48 hrs by MTS assay; assay type: functional; outline: as §2

SMILES: CCOC(=O)C1=NN(C2CCCCC2)C2(C(=O)Nc3cc(Cl)ccc32)C1c1cccc(Cl)c1 (stereo unspecified)
IC50 [1]: 25.5 µM

SMILES: CCOC(=O)C1=NN(c2ccccc2)C2(C(=O)Nc3cc(Cl)ccc32)C1c1cccc(F)c1 (stereo unspecified)
IC50 [1]: 29.9 µM

SMILES: O=C(Nc1ccc(O)cc1)C1=NN(c2ccc(Cl)cc2)C2(C(=O)Nc3cc(Cl)ccc32)C1c1cccc(O)c1 (stereo unspecified)
IC50 [1]: 27.2 µM
IC50 [2]: 14.3 µM

SMILES: CCOC(=O)C1=NN(C2CCCCC2)C2(C(=O)Nc3cc(Cl)ccc32)C1c1cccc(Cl)c1F (stereo unspecified)
IC50 [3]: 12.6 µM
IC50 [1]: 23.6 µM

SMILES: O=C(Nc1cccc(-n2ccc(-c3ccccc3)n2)c1)C1=NN(c2ccc(Cl)cc2)C2(C(=O)Nc3cc(Cl)ccc32)C1c1cccc(O)c1 (stereo unspecified)
Activity [4]: 5.2%
Activity [5]: Non-Toxic
viability at 10 µM [6]: 90.5%
IC50 [7]: 11.4 µM
Activity [8]: 4.27%
Activity [9]: 19.1%
IC50 [3]: 10.7 µM
Activity [10]: 8.94%
IC50 [1]: 18.8 µM
Activity [11]: 3.91%
Activity [12]: 91.82%
Activity [13]: Active
Activity [14]: Active
IC50 [2]: 9.7 µM
viability at 15 µM [15]: 65.3%
Activity [16]: 4.1%
Activity [17]: 16.17%
Activity [18]: 14.4%
Activity [19]: 74.89%
Activity [20]: 52%

SMILES: CCOC(=O)C1=NN(c2ccc(Cl)cc2)C2(C(=O)Nc3cc(Cl)ccc32)C1c1cccc(O)c1 (stereo unspecified)
IC50 [1]: 33.7 µM

SMILES: CCOC(=O)C1=NN(C2CCCCC2)C2(C(=O)Nc3cc(Cl)ccc32)C1c1ccc(F)cc1 (stereo unspecified)
IC50 [1]: 31.7 µM
IC50 [2]: 20.2 µM

Second part, the compound after the results:

IC50 [1]: > 50 µM
SMILES: CC(C)(C)N1N=C(C(=O)NCCO)C(c2cccc(Cl)c2F)C12C(=O)Nc1cc(Cl)ccc12 (stereo unspecified)

IC50 [1]: > 100 µM
SMILES: CC(C)(C)N1N=C(C(=O)O)C(c2cccc(Cl)c2F)C12C(=O)Nc1cc(Cl)ccc12 (stereo unspecified)

IC50 [7]: 13.1 µM
IC50 [1]: 27.5 µM
SMILES: CCOC(=O)C1=NN(C2CCCCC2)C2(C(=O)Nc3cc(Cl)ccc32)C1c1cccc(F)c1 (stereo unspecified)

IC50 [1]: 44.8 µM
SMILES: CCOC(=O)C1=NN(C(C)(C)C)C2(C(=O)Nc3cc(Cl)ccc32)C1c1cccc(F)c1 (stereo unspecified)

IC50 [1]: 34.2 µM
SMILES: CC(C)(C)N1N=C(C(=O)Nc2ccc(O)cc2)C(c2cccc(Cl)c2F)C12C(=O)Nc1cc(Cl)ccc12 (stereo unspecified)

IC50 [1]: 39.1 µM
SMILES: CCOC(=O)C1=NN(C2CCCCC2)C2(C(=O)Nc3cc(Cl)ccc32)C1c1ccc(Cl)cc1 (stereo unspecified)
